{"source": "ChEMBL document CHEMBL1125152", "about": "“Design, synthesis, testing, and quantitative structure-activity relationship analysis of substituted salicylaldehyde Schiff bases of 1-amino-3-hydroxyguanidine tosylate as new antiviral agents against coronavirus” (1990)", "data": [{"tested_on": "Murine hepatitis virus", "assay": "Dose required to inhibit the growth of mouse hepatitis virus (MHV) in infected mouse astrocytoma (DBT) cells using plaque assay", "assay_type": "functional", "outline": "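DBT monolayers infected with MHV at MOI 1 to 5, adsorbed 1 h at room temperature, then given MEM with 5% FCS plus compound (final 0.97 to 3030 μM, 0.15% DMSO) at 37 °C. Media harvested 18 h postinfection and titred by plaque assay on DBT cells (0.75% agarose overlay, 48 h, neutral red). Run in duplicate. % inhibition = (1 − T/C) × 100; TCID50 by probit analysis.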", "units": {"EC50": "µM"}, "values": [{"compound": "Cc1ccc(S(=O)(=O)O)cc1.N/C(=N\\O)N/N=C/c1ccc2ccccc2n1", "EC50": 39.3}, {"compound": "Cc1ccc(S(=O)(=O)O)cc1.N/C(=N\\O)N/N=C/c1cc(Br)cc(Br)c1O", "EC50": 9.5}, {"compound": "Cc1ccc(S(=O)(=O)O)cc1.N/C(=N\\O)N/N=C/c1nccc2ccccc12", "EC50": 47.7}, {"compound": "Cc1ccc(S(=O)(=O)O)cc1.N/C(=N\\O)N/N=C/c1cc(O)c(O)c(O)c1", "EC50": 150}, {"compound": "Cc1ccc(S(=O)(=O)O)cc1.N/C(=N\\O)N/N=C/c1ccccc1O", "EC50": 76}, {"compound": "Cc1ccc(S(=O)(=O)O)cc1.N/C(=N\\O)N/N=C/c1ncccc1O", "EC50": 89.9}, {"compound": "Cc1ccc(S(=O)(=O)O)cc1.N/C(=N\\O)N/N=C/c1c2ccccc2c(Cl)c2ccccc12", "EC50": 7.12}, {"compound": "Cc1ccc(S(=O)(=O)O)cc1.N/C(=N\\O)N/N=C/c1c(O)cc(O)cc1O", "EC50": 18.1}, {"compound": "Cc1ccc(S(=O)(=O)O)cc1.N/C(=N\\O)N/N=C/c1cc([N+](=O)[O-])cc([N+](=O)[O-])c1O", "EC50": 273}, {"compound": "Cc1ccc(S(=O)(=O)O)cc1.N/C(=N\\O)N/N=C/c1cc2c(cc1Cl)OCO2", "EC50": 9.14}, {"compound": "Cc1ccc(S(=O)(=O)O)cc1.N/C(=N\\O)N/N=C/c1ccc2c(c1)OCCO2", "EC50": 46.1}, {"compound": "Cc1ccc(S(=O)(=O)O)cc1.Cc1ncc(COP(=O)(O)O)c(/C=N/N=C(/N)NO)c1O", "EC50": 40.8}, {"compound": "Cc1ccc(S(=O)(=O)O)cc1.N/C(=N\\O)N/N=C/c1ccc(O)c(O)c1O", "EC50": 183}, {"compound": "C=CCc1cccc(/C=N/N/C(N)=N/O)c1O.Cc1ccc(S(=O)(=O)O)cc1", "EC50": 3.42}, {"compound": "Cc1ccc(S(=O)(=O)O)cc1.N/C(=N\\O)N/N=C/c1cc(Cl)cc(Cl)c1O", "EC50": 9.54}]}]}
